Data on six compounds can be found in ChEMBL document CHEMBL4028857, “Anchimerically Activated ProTides as Inhibitors of Cap-Dependent Translation and Inducers of Chemosensitization in Mantle Cell Lymphoma” (J Med Chem, 2017).

Structures are written as SMILES. Activity calls are given as the source filed them. No cut-off for these calls is given here.

One data set deals with Granta-519. As to the kind of experiment: Drug uptake in human GRANTA-519 cells assessed per 5 million cells at 150 uM after 12 hrs by LC-MS/MS analysis. To be noted: granta-519, 12 h. It counts as ADME, cell-based. Summed up: (§1)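 Five million MCL cells in RPMI/10% FBS with penicillin, streptomycin and L-glutamine were exposed to compound (150 µM) for 12 h at 37 °C. Cells were washed in cold PBS, extracted in MeOH/NH4OAc (60:40) with 80 fmol internal standards, freeze-thawed three times, then filtered and dried. Residue was taken up in HEPES for LC-MS/MS, quantified against an internal-standard curve.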

In data set [1] the target is T1, Adenosine 5'-monophosphoramidase HINT1 (Homo sapiens, UniProt P49773). The data set is described as follows: Prodrug activation in human Mino cells assessed as Hint1 mediated 2-amino-7-(2-(4-chlorophenoxy)ethyl)-9-((2R,3R,4S,5R)-3,4-dihydroxy-5-(phosphonooxymethyl)tetrahydrofuran-2-yl)-6-oxo-6,9-dihydro-1H-purin-7-ium formation per 5 million cells at 150 uM after 12 hrs by LC-MS/MS analysis. It counts as cell-based. Summed up:
(§2)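 Mantle cell lymphoma cells (five million) grown in RPMI with 10% FBS, penicillin/streptomycin and L-glutamine at 37 °C, 5% CO2, then exposed to 150 µM compound for 12 h at 37 °C. Washed with ice-cold PBS, pellet extracted in MeOH/NH4OAc (60:40) with 80 fmol internal standards, three liquid-N2 freeze–thaw cycles, filtered, dried, redissolved in 20 mM HEPES pH 7.2. Analysed by LC-MS/MS against a standard curve.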

Data set [2] deals with T1, Adenosine 5'-monophosphoramidase HINT1. The data set is described as follows: Prodrug activation in human GRANTA-519 cells assessed as Hint1 mediated 2-amino-7-(2-(4-chlorophenoxy)ethyl)-9-((2R,3R,4S,5R)-3,4-dihydroxy-5-(phosphonooxymethyl)tetrahydrofuran-2-yl)-6-oxo-6,9-dihydro-1H-purin-7-ium formation per 5 million cells at 150 uM after 12 hrs by LC-MS/MS analysis. Format: cell-based. Summed up: as §1

The next data set relates to Rattus norvegicus. The data set is described as follows: AUC (0 to 8 hrs) in Sprague-Dawley rat plasma assessed as 2-amino-7-(2-(4-chlorophenoxy)ethyl)-9-((2R,3R,4S,5R)-3,4-dihydroxy-5-(phosphonooxymethyl)tetrahydrofuran-2-yl)-6-oxo-6,9-dihydro-1H-purin-7-ium at 2.5 mg/kg, iv by LC-MS/MS analysis. On the set-up: time < 8 hr, dose 2.5 mg/kg, route intravenous. To be noted: in vivo. Format: ADME, organism-based. The essentials: (§3)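 Female Sprague-Dawley rats (250-274 g, n=3, catheterized femoral/jugular veins) dosed once p.o. by gavage (25 mg/kg) then, after a 3-day washout, i.v. (2.5 mg/kg). Formulation: 10 mg/mL in 0.5% aqueous CMC with 5% DMSO. Serial blood draws to 480 min into K2EDTA; plasma protein-precipitated with acetonitrile plus internal standards; LC-MS/MS (positive MRM); non-compartmental PK; %F from dose-normalized AUC per rat.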

Data set [3] is described as follows: AUC (0 to 8 hrs) in Sprague-Dawley rat plasma at 25 mg/kg, po by LC-MS/MS analysis. Format: ADME, organism-based. Set-up: time < 8 hr, dose 25 mg/kg, route oral. Summed up: as §3
For the next data set, the system named is Z-138. As to the kind of experiment: Drug uptake in human Z138 cells assessed per 5 million cells at 150 uM after 12 hrs by LC-MS/MS analysis. Format: ADME, cell-based. To be noted: z-138, 12 h. The essentials: as §1
Data set [4] can be described thus: AUC (0 to 8 hrs) in Sprague-Dawley rat plasma at 2.5 mg/kg, iv by LC-MS/MS analysis. It counts as ADME, organism-based. Set-up: time < 8 hr, dose 2.5 mg/kg, route intravenous. Summed up:
as §3

Data set [5] is described as follows: Volume of distribution in Sprague-Dawley rat at 2.5 mg/kg, iv by LC-MS/MS analysis. It counts as ADME, organism-based. As to conditions: in vivo. Summed up: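 Female Sprague-Dawley rats (n=3, 250-274 g) with catheters; compound in 0.5% aqueous CMC with 5% DMSO given as a single i.v. injection, 2.5 mg/kg. Blood drawn at 0–480 min into K2EDTA tubes. Plasma precipitated with acetonitrile containing internal standards, then LC-MS/MS in positive MRM mode. Parameters from non-compartmental analysis.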

Data set [6] deals with T1, Adenosine 5'-monophosphoramidase HINT1. The data set is described as follows: Prodrug activation in human Z138 cells assessed as Hint1 mediated 2-amino-7-(2-(4-chlorophenoxy)ethyl)-9-((2R,3R,4S,5R)-3,4-dihydroxy-5-(phosphonooxymethyl)tetrahydrofuran-2-yl)-6-oxo-6,9-dihydro-1H-purin-7-ium formation per 5 million cells at 150 uM after 12 hrs by LC-MS/MS analysis. It counts as cell-based. The essentials: as §2

Data set [7] in a line: Oral bioavailability in Sprague-Dawley rat at 25 mg/kg by LC-MS/MS analysis. Format: ADME, organism-based. To be noted: in vivo. The essentials: as §3
A further data set relates to Plasma. The data set is described as follows: Prodrug activation in Sprague-Dawley rat plasma assessed as 2-amino-7-(2-(4-chlorophenoxy)ethyl)-9-((2R,3R,4S,5R)-3,4-dihydroxy-5-(phosphonooxymethyl)tetrahydrofuran-2-yl)-6-oxo-6,9-dihydro-1H-purin-7-ium level at 2.5 mg/kg, iv measured at 5 mins by LC-MS/MS analysis. It counts as organism-based. As to conditions: in vivo. The essentials:
as §3

Data set [8] in a line: Drug uptake in human Mino cells assessed per 5 million cells at 150 uM after 12 hrs by LC-MS/MS analysis. Format: ADME, cell-based. Summed up: as §1
A short description of data set [9]: Half life in Sprague-Dawley rat at 2.5 mg/kg, iv by LC-MS/MS analysis. It counts as ADME, organism-based. To be noted: in vivo. The essentials:
as §3

A short description of data set [10]: Clearance in Sprague-Dawley rat at 2.5 mg/kg, iv by LC-MS/MS analysis. Format: ADME, organism-based. As to conditions: Sprague-Dawley, in vivo. Summed up:
as §3

Data set [11] can be described thus: Half life in HEPES buffer at 80 uM at pH 7.2 by RP-HPLC analysis. Format: physicochemical. Summed up:
(§4)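 Compound at 80 µM in 20 mM HEPES (pH 7.2 or 2.0) incubated at 37 °C; aliquots analyzed by RP-HPLC at 0, 1, 4, 6, 12, 18 and 24 h to follow methylthioalkyl deprotection and derive half-life.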

The nature of data set [12]: Half life in HEPES buffer at 80 uM at pH 2 by RP-HPLC analysis. It counts as physicochemical. The essentials: as §4
The target of data set [13] is Eukaryotic translation initiation factor 4E (Homo sapiens) (UniProt P06730). As to the kind of experiment: Inhibition of eIF4E in human Mino cells assessed as down regulation of c-Myc protein expression at 10 to 25 uM after 48 hrs by Western blot analysis. Format: cell-based. The essentials:
(§5)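 MCL cell lines treated with ProTide 48 h. Lysates were protein-quantified, then immunoblotted.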
A general note: Immunoblotting shows a protein as a band on a membrane.

Data set [14] in a line: Cytotoxicity against human Mino cells assessed as reduction in cell survival at 25 uM after 48 hrs by Annexin V/propidium iodide based flow cytometric analysis. The essentials:
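MCL cell lines exposed to ProTide 48 h, re-dosed daily. Survival read by Annexin V/PI staining on flow cytometry.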
(Flow cytometry measures light scatter and fluorescence of single cells or particles in a stream.)

The subject of data set [15] is Mino. As to the kind of experiment: Antiproliferative activity against human Mino cells at 25 uM preincubated for 48 hrs followed by thymidine addition measure after 16 hrs by Thymidine incorporation assay. Format: functional, cell-based. Summed up: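 MCL cell lines exposed to ProTide 48 h with fresh compound added every day, then thymidine added for a further 16 h. Proliferation read as thymidine incorporation.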

Data set [16] has as its target Eukaryotic translation initiation factor 4E-binding protein 1 (Homo sapiens) (UniProt Q13541). As to the kind of experiment: Inhibition of 4EBP1 phosphorylation at Ser 65 residues in human Mino cells at 10 to 25 uM after 48 hrs by Western blot analysis. It counts as cell-based. The essentials:
as §5

Data set [17] has the same target. The data set is described as follows: Inhibition of 4EBP1 phosphorylation at Thr 37/46 residues in human Mino cells at 10 to 25 uM after 48 hrs by Western blot analysis. Format: cell-based. Summed up: as §5
For data set [18], the system named is Mino. As to the kind of experiment: Antiproliferative activity against human Mino cells at 100 uM preincubated for 48 hrs followed by thymidine addition measure after 16 hrs by Thymidine incorporation assay. It counts as functional, cell-based. Summed up: (§6)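 MCL lines treated 48 h with compound re-added daily, alone or with co-drug (ibrutinib 25 µM where used), then thymidine added for a further 16 h; proliferation read as thymidine incorporation.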
(In general: Uptake of a labelled nucleoside into DNA is a usual measure of proliferation.)

Data set [19] has as its system Mino. As to the kind of experiment: Antiproliferative activity against human Mino cells at […] preincubated for 48 hrs followed by thymidine addition measure after 16 hrs by Thymidine incorporation assay. It counts as functional, cell-based. The essentials:
as §6

Broadly, the AUC is the area under the concentration-time curve, a measure of exposure. By AUC(0-t) is commonly meant the area under the concentration-time curve up to a stated or last time point. Low readings indicate less exposure, high ones more exposure. As a reminder, the Vd is a proportionality between amount in the body and measured concentration, not a real space. Low values mean confinement near the circulation, high ones extensive tissue distribution. By bioavailability is commonly meant dose-corrected exposure relative to a reference, in per cent. High values mean much systemic uptake, low ones little systemic uptake. Broadly, the half-life is the time in which the quantity being followed falls by half. One may read the clearance as the rate of elimination divided by the concentration. The low end stands for inefficient removal, the high end for efficient removal.

T1 sequence (P49773 whole entry): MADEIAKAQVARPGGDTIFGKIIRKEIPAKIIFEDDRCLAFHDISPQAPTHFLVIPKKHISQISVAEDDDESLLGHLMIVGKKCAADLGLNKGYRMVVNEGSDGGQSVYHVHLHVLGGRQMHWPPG
Sequence of Eukaryotic translation initiation factor 4E-binding protein 1 (Homo sapiens) (Q13541 whole entry): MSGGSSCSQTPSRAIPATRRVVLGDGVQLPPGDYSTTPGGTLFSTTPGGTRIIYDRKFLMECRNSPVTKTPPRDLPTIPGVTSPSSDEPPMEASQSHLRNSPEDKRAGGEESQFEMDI
Sequence of Eukaryotic translation initiation factor 4E (Homo sapiens) (P06730 whole entry): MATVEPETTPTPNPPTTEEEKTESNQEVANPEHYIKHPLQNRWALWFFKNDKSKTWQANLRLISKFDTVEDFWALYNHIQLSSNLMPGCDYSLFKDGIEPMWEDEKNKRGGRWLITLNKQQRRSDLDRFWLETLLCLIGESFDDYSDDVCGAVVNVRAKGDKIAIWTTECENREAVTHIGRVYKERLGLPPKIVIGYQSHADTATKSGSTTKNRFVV

Take `Nc1nc2c(c(=O)[nH]1)[n+](CCOc1ccc(Cl)cc1)cn2[C@@H]1O[C@H](COP(=O)(O)NCCc2c[nH]c3ccccc23)[C@@H](O)[C@H]1O`: the Drug uptake in the data set with Granta-519 amounted to 1.52 pmol; in the data set with Z-138, 0.163 pmol; in [8], 0.59 pmol. The Drug metabolism was determined as 7.49 pmol in data set [1], 5.23 pmol in data set [2], 0.523 pmol in data set [6] and 583 ng/mL in the data set on Plasma. Besides, the exposure (AUC) with Rattus norvegicus was found to be 13.1 µg·min/mL. Moreover, the AUC(0-t) at 8 h in [3] is 0.0317 µg·h/mL; in data set [4] it was 0.147 µg·h/mL. This compound showed a Vd in data set [5] of 70 L/kg. This compound also returned a bioavailability in data set [7] below 1%. In data set [9], this compound came in with a half-life of 2.72 h. This compound also yielded a clearance in data set [10] of 18 L/h/kg.
`CSCCCOP(=O)(NCCc1c[nH]c2ccccc12)OC[C@H]1O[C@@H](n2c[n+](CCOc3ccc(Cl)cc3)c3c(=O)[nH]c(N)nc32)[C@H](O)[C@@H]1O` (some centres undefined) returned a half-life at 80 µM in data set [11] above 60 h.
For the compound `CSCCCCOP(=O)(NCCc1c[nH]c2ccccc12)OC[C@H]1O[C@@H](n2c[n+](CCOc3ccc(Cl)cc3)c3c(=O)[nH]c(N)nc32)[C@H](O)[C@@H]1O` (some centres undefined), the half-life at 80 µM is 10.4 h in data set [11] and 13 h in data set [12].
Take `C=CC(=O)N1CCC[C@@H](n2nc(-c3ccc(Oc4ccccc4)cc3)c3c(N)ncnc32)C1` [IBRUTINIB]: the inhibition result in data set [13] and in data set [16] was “Active” in each case. Further, the Activity result in data set [14] is reported as “Non-Toxic”. In the data set with Mino [15], the outcome was inactive. The inhibition entry in [17] was “inactive”.
Take `C[C@@H]1C[C@H]2[C@@H]3CCC4=CC(=O)C=C[C@]4(C)[C@@]3(F)[C@@H](O)C[C@]2(C)[C@@]1(O)C(=O)CO`: the result with Mino [18] was Active.
In the case of `COc1cccc2c1C(=O)c1c(O)c3c(c(O)c1C2=O)C[C@@](O)(C(=O)CO)C[C@@H]3O[C@H]1C[C@H](N)[C@H](O)[C@H](C)O1`, the result with Mino [19] was inactive.
